# Measurements: ChEMBL document CHEMBL1133522, “Chiral resolution, pharmacological characterization, and receptor docking of the noncompetitive mGlu1 receptor antagonist (+/-)-2-hydroxyimino- 1a, 2-dihydro-1H-7-oxacyclopropa[b]naphthalene-7a-carboxylic acid ethyl ester” (J Med Chem, 2000)
# Experiments:
# [1] = molecular target: T1, Metabotropic glutamate receptor 1 (Homo sapiens, UniProt Q13255); experiment: Inhibition of Quisqualate-Induced PI Hydrolysis measured in CHO Metabotropic glutamate receptor 1 Expressing Cells; assay type: functional
# How it was run: (§1)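 Human mGlu1b receptor, cloned and stably expressed in CHO cells. Inhibition of quisqualate-stimulated phosphoinositol hydrolysis. Each data point is a triplicate measurement from at least three independent experiments, given as mean ± SEM. Four-parameter logistic fit of concentration–response curves gives IC50 with 95% confidence intervals. Highest concentration tested was 30 µM, or 100 µM where solubility allowed.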
# Target sequence in this assay (Q13255 whole entry): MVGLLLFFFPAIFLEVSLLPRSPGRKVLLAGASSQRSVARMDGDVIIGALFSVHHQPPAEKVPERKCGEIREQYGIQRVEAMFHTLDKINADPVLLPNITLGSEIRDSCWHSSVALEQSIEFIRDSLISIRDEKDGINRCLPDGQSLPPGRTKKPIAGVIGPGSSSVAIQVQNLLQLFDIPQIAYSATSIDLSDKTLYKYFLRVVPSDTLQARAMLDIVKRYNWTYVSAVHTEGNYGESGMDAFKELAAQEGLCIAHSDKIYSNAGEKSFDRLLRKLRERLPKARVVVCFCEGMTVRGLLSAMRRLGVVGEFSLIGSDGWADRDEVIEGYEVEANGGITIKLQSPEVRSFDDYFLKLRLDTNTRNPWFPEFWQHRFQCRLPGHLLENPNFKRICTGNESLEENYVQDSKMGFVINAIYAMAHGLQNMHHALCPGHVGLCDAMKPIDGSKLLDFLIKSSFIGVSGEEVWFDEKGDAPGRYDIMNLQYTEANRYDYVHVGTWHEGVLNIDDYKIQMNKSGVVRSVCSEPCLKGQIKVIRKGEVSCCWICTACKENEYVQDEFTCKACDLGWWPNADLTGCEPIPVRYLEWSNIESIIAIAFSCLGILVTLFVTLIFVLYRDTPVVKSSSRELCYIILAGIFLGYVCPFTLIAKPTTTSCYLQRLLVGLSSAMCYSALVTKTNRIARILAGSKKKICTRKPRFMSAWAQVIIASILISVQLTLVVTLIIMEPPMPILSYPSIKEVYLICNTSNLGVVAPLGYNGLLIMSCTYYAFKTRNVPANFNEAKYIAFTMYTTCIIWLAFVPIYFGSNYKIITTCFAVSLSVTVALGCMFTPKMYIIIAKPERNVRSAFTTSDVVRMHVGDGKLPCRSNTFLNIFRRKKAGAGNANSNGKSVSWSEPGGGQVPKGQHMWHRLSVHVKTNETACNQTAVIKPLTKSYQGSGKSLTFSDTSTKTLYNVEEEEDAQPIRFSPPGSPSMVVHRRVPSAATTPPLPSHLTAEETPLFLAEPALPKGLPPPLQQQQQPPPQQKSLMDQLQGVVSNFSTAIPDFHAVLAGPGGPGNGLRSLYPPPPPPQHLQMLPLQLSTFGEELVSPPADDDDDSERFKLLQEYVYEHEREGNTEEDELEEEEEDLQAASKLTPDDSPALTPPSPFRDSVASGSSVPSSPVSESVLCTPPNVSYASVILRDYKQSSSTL
# [2] = molecular target: T1, Metabotropic glutamate receptor 1; experiment: Inhibition of Quisqualate-Induced PI Hydrolysis measured in CHO Metabotropic glutamate receptor 1 Expressing Cells at a concentration of 30 uM; ne means No effect; assay type: functional; how it was run: as §1
# Target sequence in this assay (Q13255 whole entry): as above
# [3] = molecular target: T1, Metabotropic glutamate receptor 1; settings: CHO; 100 uM
# Target sequence in this assay (Q13255 19-1194 limits assumed): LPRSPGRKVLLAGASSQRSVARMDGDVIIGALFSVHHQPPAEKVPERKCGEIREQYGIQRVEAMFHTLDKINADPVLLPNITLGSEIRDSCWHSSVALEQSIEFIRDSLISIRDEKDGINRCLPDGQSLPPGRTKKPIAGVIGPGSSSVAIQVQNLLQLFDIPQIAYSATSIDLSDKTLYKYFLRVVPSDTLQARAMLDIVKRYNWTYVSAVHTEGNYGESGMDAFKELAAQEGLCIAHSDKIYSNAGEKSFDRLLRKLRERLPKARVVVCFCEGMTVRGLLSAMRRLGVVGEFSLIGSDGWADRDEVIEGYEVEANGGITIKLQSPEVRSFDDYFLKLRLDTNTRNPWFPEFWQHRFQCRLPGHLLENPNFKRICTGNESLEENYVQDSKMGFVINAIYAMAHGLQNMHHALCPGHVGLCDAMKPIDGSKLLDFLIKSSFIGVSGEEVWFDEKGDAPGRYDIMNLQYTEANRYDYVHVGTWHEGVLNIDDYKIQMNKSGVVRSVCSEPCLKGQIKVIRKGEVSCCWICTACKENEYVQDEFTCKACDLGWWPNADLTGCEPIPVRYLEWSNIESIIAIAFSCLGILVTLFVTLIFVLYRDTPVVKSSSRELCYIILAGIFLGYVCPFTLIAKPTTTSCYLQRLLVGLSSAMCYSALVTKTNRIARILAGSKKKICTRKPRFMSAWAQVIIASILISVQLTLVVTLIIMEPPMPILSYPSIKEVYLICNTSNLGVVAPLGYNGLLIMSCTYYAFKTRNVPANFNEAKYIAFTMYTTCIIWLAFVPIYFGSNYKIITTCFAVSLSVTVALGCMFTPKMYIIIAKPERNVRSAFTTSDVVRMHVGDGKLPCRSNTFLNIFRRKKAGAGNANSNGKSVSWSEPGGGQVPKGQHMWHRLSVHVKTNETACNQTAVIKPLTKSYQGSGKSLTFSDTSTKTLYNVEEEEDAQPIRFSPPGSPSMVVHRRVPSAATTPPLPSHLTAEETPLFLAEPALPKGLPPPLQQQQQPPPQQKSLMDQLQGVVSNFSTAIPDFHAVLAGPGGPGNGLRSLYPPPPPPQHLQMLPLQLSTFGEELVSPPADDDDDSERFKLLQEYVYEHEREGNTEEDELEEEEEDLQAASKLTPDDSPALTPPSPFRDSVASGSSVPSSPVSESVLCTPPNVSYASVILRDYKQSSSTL
IC50 [1],IC50 [2],inhibition [3],Structure (SMILES)
3.4 µM,–,–,CCOC(=O)C12CC1/C(=N\O)c1ccccc1O2 (racemic)
–,Not Active,–,COC(=O)[C@@H](Cc1ccccc1)NC(=O)[C@@]12C[C@@H]1/C(=N\O)c1ccccc1O2
0.43 µM,–,–,COC(=O)[C@H](Cc1ccccc1)NC(=O)[C@]12C[C@H]1/C(=N\O)c1ccccc1O2
1.2 µM,–,–,COC(=O)[C@H](Cc1ccccc1)NC(=O)C12CC1/C(=N\O)c1ccccc1O2 (mixture of isomers)
–,Not Active,53%,CCOC(=O)[C@@]12CC1/C(=N\O)c1ccccc1O2 (stereo partly drawn)
1.5 µM,–,–,CCOC(=O)[C@]12C[C@H]1/C(=N\O)c1ccccc1O2
1.4 µM,–,–,COC(=O)[C@@H](Cc1ccccc1)NC(=O)C12CC1/C(=N\O)c1ccccc1O2 (mixture of isomers)
